Where “and” joins values, the source holds several entries; their conditions need not be identical. Identical values can stand only once. Calls of active or inactive are those of the source.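 Rule for the calls: active = falling signal, meaning toxicity, with AC50 at or below twice the top valid dose for that sample; inconclusive = flat curve showing 30 to 70% toxicity, or poor fit; inactive = the rest.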

For the first experiment, the system named is NIH 3T3 fibroblast viability, Alamar Blue fluorescence, 48 h. In words: cytotoxicity in NIH 3T3 fibroblasts, dose response, cytotoxicity control for antifungal single agent project, cell-based, dry powder, set 2, plate reader (AID 602394).
Details: not given
The method, boiled down: (§1)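 System: NIH 3T3 mouse fibroblast cells / Controls: 10 µM geldanamycin control / Doses: compound dilution series, highest final concentration 26 µM / Timing: 48 h compound exposure at 37 °C, then 2–3 h dye incubation / Measured by: Alamar Blue fluorescence, Ex 544/Em 590 nm / Medium: Optimem plus 2.5% FBS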
On to `CCOC(=O)N1C(=O)C2(CCCCC2)N(c2ccc(Cl)cc2)C1=S`, for which the AC50 was 22.3 µM. On the same count and under the same terms, next, `CCOC(=O)N1C(=O)C2(CCCCC2)N(c2ccc(C(F)(F)F)cc2)C1=S`: 12.5 µM; `CCCC(=O)N1C(=O)C2(CCCCC2)N(c2ccc(C)cc2)C1=S`: 18.8 µM; `Cc1ccc(N2C(=S)N(C(=O)OCc3ccccc3)C(=O)C23CCCCC3)cc1`: 6.98 µM. Take `CCCCN1C(=O)N(c2ccc(C)cc2)C2(CCCCC2)C1=S`: the concentration at half-maximal activity (AC50) was 20.9 µM.

With `CCOC(=O)N1C(=O)C2(CCCCC2)N(c2ccc(C(C)(C)C)cc2)C1=S`, the AC50 was 16.5 µM. For `CCOC(=O)N1C(=O)C2(CCCCC2)N(c2ccc(CC)cc2)C1=S`, the AC50 was 19.5 µM. The same measure, in the same setting: with `CCOC(=O)N1C(=S)N(c2ccc(C)cc2)C2(CCCCC2)C1=NCc1ccccc1` the figure was > 52 µM (inactive). In the case of `CCOC(=O)N1C(=O)C2(CCCCC2)N(c2ccc(C(C)C)cc2)C1=S`, the AC50 is 13.8 µM.

`CCOC(=O)N1C(=O)C2(CCCCC2)N(c2ccc(-c3ccccc3)cc2)C1=S`: the AC50 was 9.81 µM. Consider `CCOC(=O)N1C(=O)C2(CCCCC2)N(c2cccc(C)c2)C1=S`, for which the AC50 is 24.2 µM.

With `Cc1ccc(N2CC(=O)NC2=S)cc1`, the half-maximal activity concentration (AC50) is 20.7 µM. As for `CCCCN1C(=O)C2(CCCCC2)N(c2ccc(C)cc2)C1=S`, the AC50 was 24.2 µM. For `Cc1ccc(N2C(=S)N(C(=O)OC(C)C)C(=O)C23CCCCC3)cc1`, the AC50 is > 52 µM (inactive).

Tested on in another experiment: not listed separately
The experiment is described as above. The settings on record: NIH 3T3 fibroblast viability, Alamar Blue fluorescence, 48 h; at 2.6 µM (top of the series). The procedure, abridged: as §1
Consider `CC1/C=C/C=C\C=C\C=C\C=C\C=C\C=C\C(O[C@H]2OC(C)C(O)C(N)C2O)CC2OC(O)(CC(O)CC(O)C(O)CCC(O)CC(O)CC(=O)OC(C)C(C)C1O)CC(O)C2C(=O)O` (stereo partly drawn), for which the activity change, negative = toxicity was -14.9% (inactive).

The experiment is the same for the next values; noted with them: NIH 3T3 fibroblast viability, Alamar Blue fluorescence, 48 h; at 26 µM (top of the series).
With `CCOC(=O)N1C(=O)C(C)(C)N(c2ccc(C)cc2)C1=S`, the activity change, negative = toxicity was 14.6% (inactive). Regarding `CCOC(=O)N1C(=O)C2(CCOCC2)N(c2ccc(C)cc2)C1=S`, the activity change, negative = toxicity is 8.99% (inactive). On to `Cc1ccc(N2C(=S)NC(=O)C23CCOCC3)cc1`, for which the activity change, negative = toxicity was 29.4% (inactive). `O=C1NC(=S)N(c2ccc(F)cc2)C12CCCCC2`: the activity change, negative = toxicity is 10.6% (inactive). Regarding `CCOC(=O)N1C(=O)C2(CCCCC2)N(C(C)C)C1=S`, the activity change, negative = toxicity was -8.87% (inactive). As for `CCOC(=O)N1C(=O)C2(CCCCC2)NC1=S`, the activity change, negative = toxicity is 4.41% (inactive). As for `Cc1ccc(N2C(=S)NC(=O)C23CCC3)cc1`, the activity change, negative = toxicity was 25% (inactive). Regarding `Cc1ccc(N2C(=O)NC(=O)C23CCCCC3)cc1`, the activity change, negative = toxicity is -10.2% (inactive). As for `O=C1NC(=S)N(c2ccccc2)C12CCCCC2`, the activity change, negative = toxicity is 52.9% (inactive). On the same count and under the same terms, with `Cc1ccc(N2C(=S)N(C)C(=O)C23CCCCC3)cc1` the figure was -4.95% (inactive) and -14.4% (inactive); with `O=C1NC(=S)NC12CCCCC2`, 3.57% (inactive). For `Cc1ccc(N2C(=S)N(C(=O)Oc3ccccc3)C(=O)C23CCCCC3)cc1`, the activity change, negative = toxicity is 0.942% (inactive).

Consider `Cc1ccc(N2C(=O)N(C)C(=O)C23CCCCC3)cc1`, for which the activity change, negative = toxicity is -27.1% (inactive). Turning to `Cc1ccc(N2C(=S)NC(=O)C23CCCCC3)cc1`, the activity change, negative = toxicity was 12.5% (inactive). For `CCOC(=O)N1C(=O)C2(CCCCC2)N(Cc2ccccc2)C1=S`, the activity change, negative = toxicity is -2.91% (inactive).

With `CCOC(=O)N1C(=O)N(c2ccc(C)cc2)C2(CCCCC2)C1=O`, the activity change, negative = toxicity was 7.79% (inactive).

As to `CCOC(=O)N1C(=O)C2(CCCCC2)N(c2ccccc2)C1=S`, the activity change, negative = toxicity was 17.3% (inactive). As for `Cc1ccc(N2CC(=O)NC2=O)cc1`, the activity change, negative = toxicity was 22.5% (inactive). `CCOC(=O)N1C(=O)C2(CCCCC2)N(c2ccc(F)cc2)C1=S`: the activity change, negative = toxicity was -18.1% (inactive).

For the compound `CCCCN1C(=O)N(c2ccc(C)cc2)C2(CCCCC2)C1=O`, the activity change, negative = toxicity was -35.3% (inactive). As for `CCOC(=O)N1C(=O)C2(CCCCC2)N(c2ccc(C#N)cc2)C1=S`, the activity change, negative = toxicity was 10.9% (inactive). As for `CCOC(=O)N1C(=S)NC(=O)C12CCCCC2`, the activity change, negative = toxicity is 2.71% (inactive).

With `CC(C)N1C(=S)NC(=O)C12CCCCC2`, the activity change, negative = toxicity is 47.5% (inactive). As for `CCOC(=O)N1C(=O)C2(CCCCC2)N(c2ccc(OC)cc2)C1=S`, the activity change, negative = toxicity is 21.1% (inactive). As to `Cc1ccc(N2C(=O)C(=O)NC2=S)cc1`, the activity change, negative = toxicity was 3.56% (inactive). With `Cc1ccc(N2C(=S)NC(=O)C2(C)C)cc1`, the activity change, negative = toxicity is -5% (inactive). As for `Cc1ccc(N2C(=S)N(S(C)(=O)=O)C(=O)C23CCCCC3)cc1`, the activity change, negative = toxicity is -8.26% (inactive). On the same count and under the same terms, with `CCCc1ccc(N2C(=S)N(C(=O)OCC)C(=O)C23CCCCC3)cc1` the figure was -15.8% (inactive); with `O=C1NC(=S)N(Cc2ccccc2)C12CCCCC2`, 5.77% (inactive); with `CCOC(=O)N1C(=O)C2(CCCCC2)N(c2ccccc2C)C1=S`, -14% (inactive). On to `CCOC(=O)N1C(=O)C2(CCC2)N(c2ccc(C)cc2)C1=S`, for which the activity change, negative = toxicity was -6.41% (inactive).

Consider `CCOC(=O)N1C(=O)C2(CCCC2)N(c2ccc(C)cc2)C1=S`, for which the activity change, negative = toxicity is 8.13% (inactive). In the case of `Cc1ccc(N2C(=O)C3(CCCCC3)NC2=S)cc1`, the activity change, negative = toxicity was -13% (inactive).

As a reminder, the AC50 is the concentration giving half of the maximal activity seen.
